From ChEMBL document CHEMBL1649090, “Discovery of (7R)-14-cyclohexyl-7-{[2-(dimethylamino)ethyl](methyl) amino}-7,8-dihydro-6H-indolo[1,2-e][1,5]benzoxazocine-11-carboxylic acid (MK-3281), a potent and orally bioavailable finger-loop inhibitor of the hepatitis C virus NS5B polymerase” (J Med Chem, 2011)
pEC50, pIC50: −log10 of the molar value. Activity calls are given as the source filed them. The rule behind the calls is not given here.

Tests used:
[1] = Clearance in rhesus monkey at 2 mg/kg, iv and 4 mg/kg, po; format: ADME, organism-based, Macaca mulatta; details: in vivo
How it was run: (§1)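 Single-dose PK of the bis-HCl salt, n = 3 per species (dog po n = 2). Intravenous doses: rat 3, dog 1, rhesus 2 mg/kg, in DMSO/PEG400/water 20%/60%/20%. Oral doses: rat 3, dog 2, rhesus 4 mg/kg, in PEG400 for rat and dog and PEG400/water 70%/30% for rhesus.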

[2] = AUC in Sprague-Dawley rat at 3 mg/kg, po; format: ADME, organism-based; set-up: dose 3 mg/kg, route oral; details: plasma
How it was run: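 Single-dose rat PK with the compound given as its TFA salt to Sprague-Dawley rats (n = 3) in DMSO/PEG400/water 20%/60%/20%. Dosing was 3 mg/kg iv and 3 mg/kg po.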

Homo sapiens = species on record: Homo sapiens; assay: Inhibition of human DNA polymerase gamma up to 50 uM
[3] = Intrinsic clearance in human liver microsomes assessed per mg of protein; format: ADME, Microsome
[4] = AUC in dog at 2 mg/kg, po; format: ADME, organism-based, Canis lupus familiaris; set-up: dose 2 mg/kg, route oral; details: plasma; how it was run: as §1
Mus musculus [5] = assay: Toxicity in SCID mouse assessed as mortality at 50 mg/kg, ip bid for 5 days; format: organism-based; set-up: dose 50 mg/kg, route intraperitoneal; details: in vivo, 120 h
Mus musculus [6] = assay: Toxicity in SCID mouse assessed as change in organ weight at 50 mg/kg, ip bid for 5 days; format: organism-based; set-up: dose 50 mg/kg, route intraperitoneal; details: in vivo, 120 h
How it was run: (§2)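 Non-infected SCID mice (n = 3) received 50 mg/kg by intraperitoneal injection twice daily for five consecutive days, as a tolerability run before the infected-mouse study. Body and organ weights were checked for gross changes. Plasma compound levels were measured 12 h after the last dose.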

[7] = Cmax in dog at 1 mg/kg, iv and 2 mg/kg, po; format: ADME, organism-based, Canis lupus familiaris; details: in vivo; how it was run: as §1
[8] = Volume of distribution at steady state in rhesus monkey at 2 mg/kg, iv and 4 mg/kg, po; format: ADME, organism-based, Macaca mulatta; details: in vivo, read-out: Vdss
How it was run: (§3)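 Single iv and single oral doses, given as the bis-HCl salt, in rat, dog and rhesus, n = 3 per species (dog oral n = 2). The iv vehicle was DMSO/PEG400/water 20%/60%/20%. Oral vehicle was PEG400 for rat and dog and PEG400/water 70%/30% for rhesus. Values are mean ± SD.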

Hepatitis C virus [9] = assay: Antiviral activity against HCV1b infected in humanized uPA+/+-SCID mouse assessed as reduction of viremia at 50 mg/kg, ip bid for 4 days; format: functional, Hepacivirus hominis; details: route intraperitoneal
How it was run: (§4)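 Three chimeric uPA+/+-SCID mice with human hepatocytes, infected with genotype 1b HCV, received the dose intraperitoneally twice daily for 4 days in PEG400/water 30%/70%. Three vehicle-only mice were dosed for four days as controls. Plasma HCV RNA change is reported per animal and as mean, in log10 (lower limit 315 IU/mL). Follow-up ran to day 21. Plasma trough drug was measured 12 h after the last dose.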

[10] = Terminal half life in rhesus monkey at 2 mg/kg, iv and 4 mg/kg, po; format: ADME, organism-based, Macaca mulatta; details: in vivo; how it was run: as §3
Cytochrome P450 2C9 = Cytochrome P450 2C9 (Homo sapiens, UniProt P11712); assay: Inhibition of CYP2C9 up to 50 uM; format: ADME
Cytochrome P450 2C9, sequence (P11712 whole entry): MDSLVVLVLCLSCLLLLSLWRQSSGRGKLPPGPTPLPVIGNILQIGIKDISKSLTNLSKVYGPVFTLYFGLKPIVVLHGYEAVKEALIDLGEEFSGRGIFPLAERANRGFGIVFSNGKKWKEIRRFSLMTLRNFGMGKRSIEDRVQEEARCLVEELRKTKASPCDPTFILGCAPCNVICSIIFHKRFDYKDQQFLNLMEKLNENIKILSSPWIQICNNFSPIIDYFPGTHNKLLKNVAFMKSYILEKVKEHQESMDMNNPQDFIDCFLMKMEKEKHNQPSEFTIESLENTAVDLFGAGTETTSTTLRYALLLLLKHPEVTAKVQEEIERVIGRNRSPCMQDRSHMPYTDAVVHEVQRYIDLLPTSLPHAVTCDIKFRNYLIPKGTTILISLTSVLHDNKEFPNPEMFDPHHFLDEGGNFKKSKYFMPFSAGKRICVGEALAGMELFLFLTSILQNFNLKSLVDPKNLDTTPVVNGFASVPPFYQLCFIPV

[11] = Cmax in rhesus monkey at 2 mg/kg, iv and 4 mg/kg, po; format: ADME, organism-based, Macaca mulatta; details: in vivo; how it was run: as §1
[12] = AUC in rhesus monkey at 4 mg/kg, po; format: ADME, organism-based, Macaca mulatta; set-up: dose 4 mg/kg, route oral; details: plasma; how it was run: as §1
Mus musculus [13] = assay: Toxicity in SCID mouse assessed as change in body weight at 50 mg/kg, ip bid for 5 days; format: organism-based; set-up: dose 50 mg/kg, route intraperitoneal; details: in vivo, 120 h; how it was run: as §2
[14] = Oral bioavailability in rhesus monkey at 4 mg/kg; format: ADME, organism-based, Macaca mulatta; details: in vivo; how it was run: as §1
[15] = Volume of distribution at steady state in Sprague-Dawley rat at 3 mg/kg, iv and 3 mg/kg, po; format: ADME, organism-based; details: in vivo, read-out: Vdss; how it was run: as §3
Hepatitis C virus [16] = assay: Antiviral activity against HCV1b infected in human Huh-7 cells assessed as inhibition of viral RNA replication after 96 hrs by ELISA assay in presence of 10% fetal calf serum; format: functional, organism-based, Hepacivirus hominis; details: genotype 1b, Huh-7, 96 h
[17] = target: DNA polymerase beta (Homo sapiens) (UniProt P06746); assay: Inhibition of human DNA polymerase beta up to 50 uM
Hepatitis C virus [18] = assay: Antiviral activity against HCV1b infected in humanized uPA+/+-SCID mouse assessed as reduction of plasma viral RNA level at 10 mg/kg, ip bid for 4 days; format: functional, Hepacivirus hominis; details: route intraperitoneal
How it was run: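 Chimeric uPA+/+-SCID mice with human hepatocytes, infected with genotype 1b HCV, were dosed twice daily. The drop in plasma HCV RNA is given as mean log10. Plasma drug concentration was measured 12 h after the last dose.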

Cytochrome P450 3A4 = Cytochrome P450 3A4 (Homo sapiens, UniProt P08684); assay: Inhibition of CYP3A4 up to 50 uM; format: ADME
Cytochrome P450 3A4, sequence (P08684 whole entry): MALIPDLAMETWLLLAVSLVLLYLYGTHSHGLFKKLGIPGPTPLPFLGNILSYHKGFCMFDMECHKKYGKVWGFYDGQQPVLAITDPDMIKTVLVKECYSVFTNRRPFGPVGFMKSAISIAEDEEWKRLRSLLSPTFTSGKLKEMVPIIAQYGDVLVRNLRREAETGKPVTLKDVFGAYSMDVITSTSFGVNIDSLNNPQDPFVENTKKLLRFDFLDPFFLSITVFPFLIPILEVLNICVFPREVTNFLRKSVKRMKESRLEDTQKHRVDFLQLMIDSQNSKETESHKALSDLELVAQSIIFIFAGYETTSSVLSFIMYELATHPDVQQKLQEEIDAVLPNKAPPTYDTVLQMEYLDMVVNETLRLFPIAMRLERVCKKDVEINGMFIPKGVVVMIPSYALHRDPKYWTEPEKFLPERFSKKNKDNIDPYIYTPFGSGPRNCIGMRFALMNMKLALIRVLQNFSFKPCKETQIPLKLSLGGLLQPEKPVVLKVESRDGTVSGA

[19] = Clearance in Sprague-Dawley rat at 3 mg/kg, iv and 3 mg/kg, po; format: ADME, organism-based; details: in vivo; how it was run: as §1
[20] = Plasma protein binding in human; format: ADME, cell-free; details: read-out: PPB (converted)
[21] = Drug level in Sprague-Dawley rat liver at 3 mg/kg, po after 6 hrs; format: ADME, organism-based; set-up: dose 3 mg/kg, route oral; details: read-out: Drug uptake
How it was run: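 Sprague-Dawley rats (n = 3) received the compound as its TFA salt in DMSO/PEG400/water 20%/60%/20%, as a single iv dose of 3 mg/kg or a single oral dose of 3 mg/kg. Liver tissue and plasma concentrations were measured 6 h after the oral dose.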

Hepatitis C virus [22] = assay: Antiviral activity against HCV2a; format: functional, organism-based, Hepacivirus hominis; details: genotype 2a
[23] = Plasma concentration in SCID mouse at 50 mg/kg, ip bid for 5 days measured 12 hrs after last post dose; format: ADME, organism-based; set-up: dose 50 mg/kg, route intraperitoneal
How it was run: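 SCID mice (n = 3) were given 50 mg/kg by intraperitoneal injection twice daily for five consecutive days. Plasma compound level was measured 12 h after the last dose.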

[24] = Terminal half life in Sprague-Dawley rat at 3 mg/kg, iv and 3 mg/kg, po; format: ADME, organism-based; details: in vivo; how it was run: as §1
[25] = Plasma concentration in HCV1b infected humanized uPA+/+-SCID mouse at 10 mg/kg, ip bid for 4 days measured 12 hrs after last post dose; format: ADME, organism-based; set-up: dose 10 mg/kg, route intraperitoneal
How it was run: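 Three humanized uPA+/+-SCID mice infected with genotype 1b HCV received 10 or 50 mg/kg ip twice daily for 4 days, in PEG400/water 30%/70%. Trough plasma concentration was taken 12 h after the last dose.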

Hepatitis C virus [26] = assay: Inhibition of HCV1b NS5B delta21 polymerase after 1 hr; format: single protein, Hepatitis C virus subtype 1b
How it was run: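 Enzyme inhibition IC50 measured on genotype 1b HCV NS5B polymerase truncated by 21 C-terminal residues (ΔC21).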

[27] = Intrinsic clearance in human liver microsomes assessed per mg of protein presence of UDPGA; format: ADME, Microsome
Hepatitis C virus [28] = assay: Antiviral activity against HCV1b infected in humanized uPA+/+-SCID mouse assessed as reduction of plasma viral RNA level at 50 mg/kg, ip bid for 4 days; format: functional, Hepacivirus hominis; details: route intraperitoneal; how it was run: as §4
[29] = Intrinsic clearance in rat liver microsomes assessed per mg of protein; format: ADME, Microsome

For `CN(C)CCN(C)[C@H]1COc2ccccc2-c2c(C3CCCCC3)c3ccc(C(=O)O)cc3n2C1` [MK-3281], the clearance [1] was 7 mL/min/kg, the AUC [2] was 2.4 µM·h and the inhibition (Homo sapiens) was “inactive”. For the same compound, the microsomal CLint [3] was 7 µL/min/mg, the AUC [4] was 8.6 µM·h and the Activity (Mus musculus [5]) was “Non-toxic”. For the same compound, the Activity (Mus musculus [6]) was “Non-toxic”, the Cmax [7] was 1000 nM and the Vd [8] was 2.2 L/kg. The “fold change (FC)” value (Hepatitis C virus [9]) was -3.94, the half-life [10] was 5.7 h and the “inhibition (INH)” value (Cytochrome P450 2C9) was “Not Active”. For the same compound, the Cmax [11] was 800 nM, the AUC [12] was 7.4 µM·h and the Activity (Mus musculus [13]) was “Non-toxic”. The bioavailability [14] was 35%, the Vd [15] was 3.7 L/kg and the pEC50 (Hepatitis C virus [16]) was 7.42. For the same compound, the inhibition [17] was “inactive”, the “fold change (FC)” value (Hepatitis C virus [18]) was 1.4 and the “inhibition (INH)” value (Cytochrome P450 3A4) was “Not Active”. For the same compound, the clearance [19] was 22 mL/min/kg, the fraction unbound [20] was 0.031 and the concentration at 6 h [21] was 420 nM. For the same compound, the pEC50 (Hepatitis C virus [22]) was 5.70, the concentration at 12 h [23] was 3600 nM and the half-life [24] was 3.4 h. The concentration at 12 h [25] was 670 nM, the pIC50 (Hepatitis C virus [26]) was 8.22 and the microsomal CLint [27] was under 4 µL/min/mg. The “fold change (FC)” value (Hepatitis C virus [28]) was 3.13 and the microsomal CLint [29] was 7 µL/min/mg.
